# Experimental data reported in ChEMBL document CHEMBL1122777, “Effect of tellurium position on the myocardial uptake of radioiodinated 18-iodotellura-17-octadecenoic acid analogues” (1984).
# What was measured:
# Rattus norvegicus [1] = assay: Blood uptake after 3 days was determined in female Fischer rats after [125I]-labeled compound complexed with bovine serum albumin was injected intravenously; format: functional
# Outline: (§1)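 Female Fischer 344 rats (fed ad libitum) under ether anaesthesia received the ¹²⁵I fatty acid in a lateral tail vein. Dose was ~3.8–4.8 μCi per rat (sp act ~125–240 mCi/mmol), given in 0.5 mL 6% bovine albumin (final ethanol 10%) after filtration. Four rats per time point were used. Tissue radioactivity is % injected dose/g, mean with range, calculated against standards of the injected solution.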
# Rattus norvegicus [2] = assay: Blood uptake after 30 min was determined in female Fischer rats after [125I]-labeled compound complexed with bovine serum albumin was injected intravenously; format: functional; outline: as §1
# Rattus norvegicus [3] = assay: Heart uptake after 4 hr was determined in female Fischer rats after [125I]-labeled compound complexed with bovine serum albumin was injected intravenously; format: functional; outline: as §1
# Rattus norvegicus [4] = assay: Liver uptake after 3 days was determined in female Fischer rats after [125I]-labeled compound complexed with bovine serum albumin was injected intravenously; format: functional; outline: as §1
# Rattus norvegicus [5] = assay: Thyroid uptake after 1 day was determined in female Fischer rats after [125I]-labeled compound complexed with bovine serum albumin was injected intravenously; format: functional
# Outline: (§2)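 Female Fischer 344 rats with free access to food and water. The 125I-labelled fatty acid (~3.8–4.8 μCi; sp act. ~125–240 mCi/mmol) was complexed with 6% bovine serum albumin (10% final ethanol), filtered, and 0.5 mL was injected via a lateral tail vein under ether anaesthesia. Four rats per time point. Values are mean % injected dose/g, calculated against injectate standards. Thyroid weight was taken as 7.5 mg/100 g body weight.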
# Rattus norvegicus [6] = assay: Heart uptake after 3 days was determined in female Fischer rats after [125I]-labeled compound complexed with bovine serum albumin was injected intravenously; format: functional; outline: as §1
# [7] = Ratio of heart to kidneys uptake after 240 min was determined in female Fischer rats after [125I]-labeled compound complexed with bovine serum albumin was injected intravenously; format: functional, Heart/Kidney
# Outline: (§3)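 Female Fischer 344 rats (food and water ad libitum) given the 125I-labelled fatty acid in 6% bovine albumin with 10% final ethanol, filtered, 0.5 mL into a lateral tail vein under ether anaesthesia. Four rats per time point. Tissue activity expressed as % injected dose/g against assayed injectate standards. Mean heart/tissue ratios were calculated from mean %ID/g values.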
# Rattus norvegicus [8] = assay: Thyroid uptake after 4 hr was determined in female Fischer rats after [125I]-labeled compound complexed with bovine serum albumin was injected intravenously; format: functional; outline: as §2
# Rattus norvegicus [9] = assay: Blood uptake after 1 day was determined in female Fischer rats after [125I]-labeled compound complexed with bovine serum albumin was injected intravenously; format: functional; outline: as §1
# [10] = Ratio of heart to lungs uptake after 60 min was determined in female Fischer rats after [125I]-labeled compound complexed with bovine serum albumin was injected intravenously; format: functional; outline: as §3
# Rattus norvegicus [11] = assay: Kidneys uptake after 60 min was determined in female Fischer rats after [125I]-labeled compound complexed with bovine serum albumin was injected intravenously; format: functional; outline: as §1
# Rattus norvegicus [12] = assay: Heart uptake after 2 hr was determined in female Fischer rats after [125I]-labeled compound complexed with bovine serum albumin was injected intravenously; format: functional; outline: as §1
# Rattus norvegicus [13] = assay: Blood uptake after 5 min was determined in female Fischer rats after [125I]-labeled compound complexed with bovine serum albumin was injected intravenously; format: functional; outline: as §1
# Rattus norvegicus [14] = assay: Kidneys uptake after 30 min was determined in female Fischer rats after [125I]-labeled compound complexed with bovine serum albumin was injected intravenously; format: functional; outline: as §1
# Rattus norvegicus [15] = assay: Kidneys uptake after 3 days was determined in female Fischer rats after [125I]-labeled compound complexed with bovine serum albumin was injected intravenously; format: functional; outline: as §1
# Rattus norvegicus [16] = assay: Lungs uptake after 5 min was determined in female Fischer rats after [125I]-labeled compound complexed with bovine serum albumin was injected intravenously; format: functional; outline: as §1
# Rattus norvegicus [17] = assay: Kidneys uptake after 2 hr was determined in female Fischer rats after [125I]-labeled compound complexed with bovine serum albumin was injected intravenously; format: functional; outline: as §1
# Rattus norvegicus [18] = assay: Kidneys uptake after 5 min was determined in female Fischer rats after [125I]-labeled compound complexed with bovine serum albumin was injected intravenously; format: functional; outline: as §1
# Rattus norvegicus [19] = assay: Kidneys uptake after 4 hr was determined in female Fischer rats after [125I]-labeled compound complexed with bovine serum albumin was injected intravenously; format: functional; outline: as §1
# Rattus norvegicus [20] = assay: Lungs uptake after 30 min was determined in female Fischer rats after [125I]-labeled compound complexed with bovine serum albumin was injected intravenously; format: functional; outline: as §1
# Rattus norvegicus [21] = assay: Kidneys uptake after 1 day was determined in female Fischer rats after [125I]-labeled compound complexed with bovine serum albumin was injected intravenously; format: functional; outline: as §1
# Rattus norvegicus [22] = assay: Liver uptake after 3 day was determined in female Fischer rats after [125I]-labeled compound complexed with bovine serum albumin was injected intravenously; format: functional; outline: as §1
# Rattus norvegicus [23] = assay: Kidney uptake after 5 min was determined in female Fischer rats after [125I]-labeled compound complexed with bovine serum albumin was injected intravenously; format: functional; outline: as §1
# Rattus norvegicus [24] = assay: Kidney uptake after 30 min was determined in female Fischer rats after [125I]-labeled compound complexed with bovine serum albumin was injected intravenously; format: functional; outline: as §1
# Rattus norvegicus [25] = assay: Blood uptake after 3 day was determined in female Fischer rats after [125I]-labeled compound complexed with bovine serum albumin was injected intravenously; format: functional; outline: as §1
# Rattus norvegicus [26] = assay: Kidney uptake after 3 days was determined in female Fischer rats after [125I]-labeled compound complexed with bovine serum albumin was injected intravenously; format: functional; outline: as §1
# Rattus norvegicus [27] = assay: Kidney uptake after 2 hr was determined in female Fischer rats after [125I]-labeled compound complexed with bovine serum albumin was injected intravenously; format: functional; outline: as §1
# Rattus norvegicus [28] = assay: Kidney uptake after 1 day was determined in female Fischer rats after [125I]-labeled compound complexed with bovine serum albumin was injected intravenously; format: functional; outline: as §1
# Rattus norvegicus [29] = assay: Kidney uptake after 4 hr was determined in female Fischer rats after [125I]-labeled compound complexed with bovine serum albumin was injected intravenously; format: functional; outline: as §1
# Rattus norvegicus [30] = assay: Heart uptake after 3 day was determined in female Fischer rats after [125I]-labeled compound complexed with bovine serum albumin was injected intravenously; format: functional; outline: as §1
# Rattus norvegicus [31] = assay: Kidney uptake after 60 min was determined in female Fischer rats after [125I]-labeled compound complexed with bovine serum albumin was injected intravenously; format: functional; outline: as §1
SMILES,Injected dose/g (Rattus norvegicus [2]),Injected dose/g (Rattus norvegicus [3]),Injected dose/g (Rattus norvegicus [5]),Ratio [7],Injected dose/g (Rattus norvegicus [8]),Injected dose/g (Rattus norvegicus [9]),Ratio [10],Injected dose/g (Rattus norvegicus [12]),Injected dose/g (Rattus norvegicus [13]),Injected dose/g (Rattus norvegicus [16]),Injected dose/g (Rattus norvegicus [20]),further results
O=C(O)CCCCCCCCC[Te]CCCCC/C=C/I,0.66%,2.44%,221%,1.7,72%,0.62%,1.8,3.8%,0.45%,2.49%,2.06%,Injected dose/g (Rattus norvegicus [1]): 0.34%; Injected dose/g (Rattus norvegicus [4]): 0.19%; Injected dose/g (Rattus norvegicus [6]): 0.34%; Injected dose/g (Rattus norvegicus [11]): 1.92%; Injected dose/g (Rattus norvegicus [14]): 1.85%; Injected dose/g (Rattus norvegicus [15]): 0.21%; Injected dose/g (Rattus norvegicus [17]): 1.51%; Injected dose/g (Rattus norvegicus [18]): 2.22%; Injected dose/g (Rattus norvegicus [19]): 1.42%; Injected dose/g (Rattus norvegicus [21]): 0.62%
O=C(O)CCCCCCC[Te]CCCCCCC/C=C/I,0.45%,3.51%,294%,2.9,66.9%,0.46%,3.3,3.9%,0.23%,1.63%,1.52%,Injected dose/g (Rattus norvegicus [22]): 0.64%; Injected dose/g (Rattus norvegicus [23]): 1.58%; Injected dose/g (Rattus norvegicus [24]): 1.38%; Injected dose/g (Rattus norvegicus [25]): 0.21%; Injected dose/g (Rattus norvegicus [26]): 0.22%; Injected dose/g (Rattus norvegicus [27]): 1.27%; Injected dose/g (Rattus norvegicus [28]): 0.59%; Injected dose/g (Rattus norvegicus [29]): 1.19%; Injected dose/g (Rattus norvegicus [30]): 0.28%; Injected dose/g (Rattus norvegicus [31]): 1.52%
